Assay results collected from several papers.
Cacna1b: Voltage-dependent N-type calcium channel subunit alpha-1B (Cacna1b, Rattus norvegicus, UniProt Q02294)
SIRT6: NAD-dependent protein deacylase sirtuin-6 (SIRT6, Homo sapiens, UniProt Q8N6T7)

| target | read-out | action | method | cells | tested at | inhibition [%] | Structure (SMILES) |
| --- | --- | --- | --- | --- | --- | --- | --- |
| Cacna1b | cell-free assay | – | – | – | 10 µM | 5 | O=C(c1ccc(F)cc1)N(Cc1ccccc1)C1CCCCC1 |
| Voltage-dependent L-type calcium channel subunit alpha-1C (Cacna1c, Rattus norvegicus, UniProt P22002) | ligand displacement | – | radioligand | – | 10 µM | 24 | O=C(Nc1ccc(S(=O)(=O)N2CCC(Cl)CC2)cc1)c1ccc([N+](=O)[O-])o1 |
| SIRT6 | enzyme activity | inhibitor | fluorescence | – | 100 µM | 79.7 | NC(=O)c1ccc(C(=O)NOCc2ccccc2Br)cc1 |
| ALK tyrosine kinase receptor (ALK, Homo sapiens, UniProt Q9UM73, G1202R) | enzyme activity | inhibitor | – | – | 0.1 µM | -1.5 | CC/C(=N\NC(=O)NCc1cccc(O)c1)c1ccc(O)c(C)c1O |
| Cacna1b | ligand displacement | – | radioligand | – | 10 µM | 2 | CCN(Cc1ccccc1C(F)(F)F)C(=O)C1CCN(S(=O)(=O)c2ccc3[nH]ncc3c2)CC1 |
| SIRT6 | enzyme activity | inhibitor | fluorescence | – | 100 µM | 89.1 | NC(=O)c1ccc(C(=O)NOCc2ccc(Oc3ccccc3)cc2)cc1 |
| C-C chemokine receptor type 5 (CCR5, Homo sapiens, UniProt P51681) | calcium signal | antagonist | – | U87/CD4/CCR5 | 20 µM | 76 | C/C(=C\C(=O)OCCCCCCCCC(=O)O)C[C@@H]1OC[C@H](C[C@@H]2O[C@H]2[C@@H](C)[C@H](C)O)[C@@H](O)[C@H]1O |
| SIRT6 | enzyme activity | inhibitor | fluorescence | – | 100 µM | 78.2 | COc1ccc(CONC(=O)c2ccc(C(N)=O)cc2)cc1 |
| Poly [ADP-ribose] polymerase 2 (PARP2, Homo sapiens, UniProt Q9UGN5) | enzyme activity | inhibitor | – | – | 10 µM | 40 | Ic1cccc2cnccc12 |
